Experiment: Displacement of [125I]TZDM from amyloid beta (1 to 40) aggregates after 2 hrs by gamma counting
In short: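 Competition binding against [125I]TZDM as radiolabeled standard, using Aβ1–40 aggregates; run in triplicate, results as mean ± SD.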

Ki: 128 nM
Compound: Cc1ccc2c(ccn2C(=O)/C=C/c2ccccc2)c1
